According to ChEMBL document CHEMBL4024752, “Noncovalent Protein Arginine Deiminase (PAD) Inhibitors Are Efficacious in Animal Models of Multiple Sclerosis” (J Med Chem, 2017):
pKi: −log10 of the molar value. The source made the active and inactive calls. The calls are words filed in the database; no cut-off is given here.

Legend:
Mus musculus [1] = experiment: Antiinflammatory activity in MOG (35 to 55 residues)-induced C57BL/6 mouse autoimmune encephalomyelitis model assessed as improvement in physical disability at 50 mg/kg, ip administered daily measured on day 35 post immunization; type: functional, organism-based
In short: (§1)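 Female C57BL/6 mice, 8 weeks old, were immunized s.c. with 100 µg MOG peptide in CFA, plus 400 ng pertussis toxin i.p. at immunization and again at 48 h. Daily i.p. dosing at 50 mg/kg in PBS (pH 7.5) began at clinical score 2 and continued up to 60 days. Controls got an equal volume of PBS (n=5 vs 7). Clinical score and body weight were recorded daily.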

Mus musculus [2] = experiment: Antiinflammatory activity in MOG (35 to 55 residues)-induced C57BL/6 mouse autoimmune encephalomyelitis model assessed as survival rate at 50 mg/kg, ip administered daily up to 60 days (reference value: 80%); type: functional; conditions: C57BL/6, ip, 1440 h
Mus musculus [3] = experiment: Antiinflammatory activity in MOG (35 to 55 residues)-induced C57BL/6 mouse autoimmune encephalomyelitis model assessed as reduction in inflammation in spinal cord at 50 mg/kg, ip administered daily measured at day 60 post immunization; type: functional, organism-based; conditions: in the assay text read “brain” for “spinal cord”
In short: (§2)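 MOG/CFA-immunized female C57BL/6 mice were treated daily at 50 mg/kg i.p. in PBS from score 2 for up to 60 days; controls received PBS. At study end, brain and spinal cord sections were stained with H&E and Luxol Fast Blue. Inflammation was quantified as inflamed area over total tissue area by positive pixel count.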

Mus musculus [4] = experiment: Antiinflammatory activity in MOG (35 to 55 residues)-induced C57BL/6 mouse autoimmune encephalomyelitis model assessed as reduction in lesions in cerebellum at 50 mg/kg, ip administered daily up to 60 days by LFB/H and E staining based assay; type: functional, organism-based; in short: as §2
Mus musculus [5] = experiment: Antiinflammatory activity in MOG (35 to 55 residues)-induced C57BL/6 mouse autoimmune encephalomyelitis model assessed as reduction in lesions in olfactory tract at 50 mg/kg, ip administered daily up to 60 days by LFB/H and E staining based assay; type: functional, organism-based; in short: as §2
Mus musculus [6] = experiment: Antiinflammatory activity in MOG (35 to 55 residues)-induced C57BL/6 mouse autoimmune encephalomyelitis model assessed as reduction in lesions in internal capsule at 50 mg/kg, ip administered daily by LFB/H and E staining based assay; type: functional, organism-based; in short: as §2
Mus musculus [7] = experiment: Antiinflammatory activity in MOG (35 to 55 residues)-induced C57BL/6 mouse autoimmune encephalomyelitis model assessed as reduction in accumulation of CD3 positive T-cells in brain at 50 mg/kg, ip administered daily up to 60 days by immunohistochemistry; type: functional, organism-based
In short: (§3)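 MOG/CFA-immunized female C57BL/6 mice were dosed daily at 50 mg/kg i.p. in PBS from score 2 for up to 60 days; PBS controls n=5, treated n=7. Brain sections were immunostained with anti-CD3. Stained cells per µm² were averaged over randomly selected areas.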

Mus musculus [8] = experiment: Antiinflammatory activity in MOG (35 to 55 residues)-induced C57BL/6 mouse autoimmune encephalomyelitis model assessed as reduction in accumulation of CD3 positive T-cells in internal capsule at 50 mg/kg, ip administered daily up to 60 days by immunohistochemistry; type: functional, organism-based; in short: as §3
Mus musculus [9] = experiment: Antiinflammatory activity in MOG (35 to 55 residues)-induced C57BL/6 mouse autoimmune encephalomyelitis model assessed as reduction in accumulation of CD3 positive T-cells in cerebellum at 50 mg/kg, ip administered daily up to 60 days by immunohistochemistry; type: functional, organism-based; in short: as §3
[10] = Elimination rate constant in C57BL/6 mouse serum at 50 mg/kg, ip administered as single dose measured up to 360 mins by UPLC-MS analysis; type: ADME, organism-based
In short: (§4)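 Healthy female C57BL/6 mice (n = 27, 18–22 g) received one i.p. dose of 50 mg/kg, given as a 10 mg/mL aqueous solution (equimolar HCl, pH raised to 6 with NaHCO3). Blood and brain were sampled at 0, 5, 15, 30, 45, 60, 120, 240 and 360 min, 3 mice per time point. Samples were spiked with benzophenone internal standard, lyophilized, extracted into methanol, and quantified by C18 UPLC-MS.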

[11] = Half life in C57BL/6 mouse serum at 50 mg/kg, ip administered as single dose by UPLC-MS analysis; type: ADME, organism-based; in short: as §4
[12] = Cmax in C57BL/6 mouse serum at 50 mg/kg, ip administered as single dose measured up to 360 mins by UPLC-MS analysis; type: ADME, organism-based; design: dose 50 mg/kg, route intraperitoneal; in short: as §4
[13] = Tmax in C57BL/6 mouse serum at 50 mg/kg, ip administered as single dose measured up to 360 mins by UPLC-MS analysis; type: ADME, organism-based; in short: as §4
[14] = AUC (0 to 360 mins) in C57BL/6 mouse serum at 50 mg/kg, ip administered as single dose by UPLC-MS analysis; type: ADME, organism-based; design: dose 50 mg/kg, time < 6 hr, route intraperitoneal; in short: as §4
[15] = Elimination rate constant in C57BL/6 mouse brain at 50 mg/kg, ip administered as single dose measured up to 360 mins by UPLC-MS analysis; type: ADME, organism-based; in short: as §4
[16] = Half life in C57BL/6 mouse brain at 50 mg/kg, ip administered as single dose by UPLC-MS analysis; type: ADME, organism-based; in short: as §4
[17] = Cmax in C57BL/6 mouse brain at 50 mg/kg, ip administered as single dose measured up to 360 mins by UPLC-MS analysis; type: ADME, organism-based; design: dose 50 mg/kg, route intraperitoneal; in short: as §4
[18] = Tmax in C57BL/6 mouse brain at 50 mg/kg, ip administered as single dose measured up to 360 mins by UPLC-MS analysis; type: ADME, organism-based; in short: as §4
[19] = AUC (0 to 360 mins) in C57BL/6 mouse brain at 50 mg/kg, ip administered as single dose by UPLC-MS analysis; type: ADME, organism-based; design: time < 6 hr, dose 50 mg/kg, route intraperitoneal; in short: as §4
Mus musculus [20] = experiment: Toxicity in MOG (35 to 55 residues)-induced C57BL/6 mouse autoimmune encephalomyelitis model assessed as bdoy weight cahnges at 50 mg/kg, ip administered daily up to 60 days; type: organism-based; conditions: in vivo, 1440 h; in short: as §1
[21] = molecular target: Protein-arginine deiminase type-4 (Homo sapiens, UniProt Q9UM07); experiment: Inhibition of full length human GST-tagged PAD4 expressed in baculovirus infected Sf9 insect cells preincubated for 30 mins followed by substrate addition measured after 30 mins
Chain of Protein-arginine deiminase type-4 (Q9UM07 whole entry): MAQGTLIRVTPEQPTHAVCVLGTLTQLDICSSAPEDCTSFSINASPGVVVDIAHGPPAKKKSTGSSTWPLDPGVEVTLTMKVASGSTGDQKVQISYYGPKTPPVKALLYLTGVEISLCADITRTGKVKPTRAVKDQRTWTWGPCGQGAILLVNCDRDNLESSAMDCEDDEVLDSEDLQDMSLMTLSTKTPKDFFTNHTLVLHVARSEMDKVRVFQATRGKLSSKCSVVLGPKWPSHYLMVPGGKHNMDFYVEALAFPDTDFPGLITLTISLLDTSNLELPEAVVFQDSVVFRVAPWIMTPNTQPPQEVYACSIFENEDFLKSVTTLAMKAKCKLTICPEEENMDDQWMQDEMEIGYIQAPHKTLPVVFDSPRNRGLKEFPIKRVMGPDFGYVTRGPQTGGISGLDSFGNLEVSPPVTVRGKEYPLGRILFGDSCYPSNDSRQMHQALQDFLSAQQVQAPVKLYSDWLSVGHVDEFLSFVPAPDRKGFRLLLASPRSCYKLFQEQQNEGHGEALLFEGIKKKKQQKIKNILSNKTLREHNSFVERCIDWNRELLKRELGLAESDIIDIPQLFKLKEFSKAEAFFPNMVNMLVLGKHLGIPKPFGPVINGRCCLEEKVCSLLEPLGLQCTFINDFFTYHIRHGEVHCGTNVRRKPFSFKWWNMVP

[22] = molecular target: T1, Protein-arginine deiminase type-1 (Homo sapiens, UniProt Q9ULC6); experiment: Inhibition of full length human GST-tagged PAD1 expressed in baculovirus infected Sf9 insect cells preincubated for 30 mins followed by substrate addition measured after 30 mins
T1 sequence (Q9ULC6 whole entry): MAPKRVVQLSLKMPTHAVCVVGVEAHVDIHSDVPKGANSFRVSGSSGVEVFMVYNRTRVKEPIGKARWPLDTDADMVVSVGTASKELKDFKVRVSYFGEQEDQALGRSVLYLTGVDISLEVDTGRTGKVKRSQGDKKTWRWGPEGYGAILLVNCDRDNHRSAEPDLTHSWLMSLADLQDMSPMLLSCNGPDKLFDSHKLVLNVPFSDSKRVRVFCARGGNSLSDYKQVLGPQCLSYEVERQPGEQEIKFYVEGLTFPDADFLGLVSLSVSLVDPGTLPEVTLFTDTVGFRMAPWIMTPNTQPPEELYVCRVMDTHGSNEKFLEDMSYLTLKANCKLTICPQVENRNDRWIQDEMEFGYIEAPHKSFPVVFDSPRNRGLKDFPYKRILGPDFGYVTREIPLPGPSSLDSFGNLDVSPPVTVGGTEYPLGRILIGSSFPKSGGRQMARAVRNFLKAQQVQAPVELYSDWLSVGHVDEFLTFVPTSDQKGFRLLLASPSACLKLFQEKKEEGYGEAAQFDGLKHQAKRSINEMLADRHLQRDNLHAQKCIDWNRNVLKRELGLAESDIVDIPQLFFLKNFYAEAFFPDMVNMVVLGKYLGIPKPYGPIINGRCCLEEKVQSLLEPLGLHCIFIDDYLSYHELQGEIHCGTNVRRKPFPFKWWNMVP
In short: (§5)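 Colorimetric citrulline assay at 37 °C in 100 mM Tris, 100 mM NaCl, 10 mM CaCl2, 5 mM DTT, pH 7.5, with about 5% DMSO. Enzyme (hPAD1 50 nM, mPAD2 100 nM) was preincubated with inhibitor (0.1–10 mM) for 30 min. Substrate was then added at 5 mM final for a further 30 min. Diacetyl monoxime/thiosemicarbazide reagent was added, samples were boiled 15 min, and A530 was read.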

[23] = molecular target: Protein-arginine deiminase type-2 (Mus musculus, UniProt Q08642); experiment: Inhibition of full length mouse GST-tagged PAD2 expressed in baculovirus infected Sf9 insect cells preincubated for 30 mins followed by substrate addition measured after 30 mins; in short: as §5
Chain of Protein-arginine deiminase type-2 (Q08642 whole entry): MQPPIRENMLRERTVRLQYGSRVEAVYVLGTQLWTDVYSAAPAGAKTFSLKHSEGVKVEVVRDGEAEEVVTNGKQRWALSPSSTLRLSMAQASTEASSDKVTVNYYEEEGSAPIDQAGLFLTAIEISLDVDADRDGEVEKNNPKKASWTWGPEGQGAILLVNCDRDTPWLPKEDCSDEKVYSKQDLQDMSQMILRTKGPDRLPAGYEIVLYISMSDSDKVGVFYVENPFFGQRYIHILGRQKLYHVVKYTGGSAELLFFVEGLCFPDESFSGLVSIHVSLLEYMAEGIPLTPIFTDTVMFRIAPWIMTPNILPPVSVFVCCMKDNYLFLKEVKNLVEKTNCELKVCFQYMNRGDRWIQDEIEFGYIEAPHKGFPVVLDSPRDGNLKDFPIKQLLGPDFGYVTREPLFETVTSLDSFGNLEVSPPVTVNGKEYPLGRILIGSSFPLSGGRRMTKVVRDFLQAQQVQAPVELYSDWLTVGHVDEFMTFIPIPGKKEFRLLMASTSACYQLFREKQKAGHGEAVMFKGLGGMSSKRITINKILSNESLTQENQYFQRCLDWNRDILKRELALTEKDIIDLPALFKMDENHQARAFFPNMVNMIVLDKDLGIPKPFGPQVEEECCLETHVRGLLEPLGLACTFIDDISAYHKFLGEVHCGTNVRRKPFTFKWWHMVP

Cl.Cn1cccc1C(=O)N[C@@H](CCn1ccnc1)C(=O)NCc1ccccc1
Activity (Mus musculus [1]): Active | survival at 50 mg/kg (Mus musculus [2]): 100% | Activity (Mus musculus [3]): Active | Activity (Mus musculus [4]): Active | Activity (Mus musculus [5]): Active | Activity (Mus musculus [6]): Active | Activity (Mus musculus [7]): Active | Activity (Mus musculus [8]): Active | Activity (Mus musculus [9]): Active | k el at 6 h [10]: 0.000333 s⁻¹ | half-life [11]: 34.8 min | Cmax [12]: 12000 ng/mL | Tmax [13]: 15 min | AUC(0-t) at 6 h [14]: 8460 ng·h/mL | k el at 6 h [15]: 0.0003 s⁻¹ | half-life [16]: 38.5 min | Cmax [17]: 170 ng/mL | Tmax [18]: 15 min | AUC(0-t) at 6 h [19]: 105 ng·h/mL | Activity (Mus musculus [20]): Non-Toxic

O=C(N[C@@H](CCn1ccnn1)C(=O)NCc1ccccc1)c1ccco1
pKi [21]: 2.55 | pKi [22]: 2.96 | pKi [23]: 3.55

Cn1cccc1C(=O)N[C@@H](CCn1ccnn1)C(=O)NCc1ccccc1
pKi [22]: 3.95 | pKi [23]: 4.15
